According to publication PMC9157599 (Materials Today Bio, 2022):
Numbered stars: 1 amine (or outer) side, 2 acyl side, 3 side chain; on linkers, the order of the positions; unused ones are H or OH. Square brackets hold non-standard residues; d marks the D form. Peptide text beside a SMILES is read from it. * marks the point of attachment. DAMPA = CN(Cc1cnc2nc(N)nc(N)c2n1)c1ccc(C(=O)*)cc1; γGlu = O=C(O)[C@H](CCC(=O)[*:2])N[*:1]

What was measured:
AIA mice [1] = experiment: Histology and immunohistochemistry of knee joints of AIA mice; type: in vivo, C57BL/6 mice; settings: day 28
Summary of the method: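 Male 8-week C57BL/6 mice received CFA (1% w/v) s.c. in the fore underarm, then the same dose of IFA into both hind pads a week later. One week on, 20 μL test hydrogel or PBS was given intra-articularly into both knees twice weekly for 4 weeks (n = 5). On day 28 knees were fixed in 4% paraformaldehyde, EDTA-decalcified 30 days, stained H&E and safranin-O/fast green, and Mankin-scored.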

AIA mice [2] = experiment: Immunofluorescence staining of synovial tissues of AIA mice; type: in vivo, C57BL/6 mice; settings: for fluorescence signal of iNOS (M1 macrophages) in synovial tissues: n = 3; for synovial pannus / neovascularization (CD31 expression): n = 3 (Fig. 6c, Figure S14)
Summary of the method: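 AIA was induced in male C57BL/6 mice with CFA s.c., followed a week later by IFA into the hind pads. Knees received 20 μL intra-articular treatment twice weekly for 4 weeks. Knee joint sections were stained overnight at 4 °C with antibodies to CD31, F4/80, CD206 or iNOS (1:300), then Alexa Fluor 488 or Cy3 secondaries (1:8000, 2 h, room temperature) and DAPI. Imaging was by fluorescence microscopy, n = 3.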

AIA mice [3] = experiment: Therapeutic effect in adjuvant-induced arthritis; type: in vivo, C57BL/6 mice; settings: n = 5; for paw swelling after 4 weeks of treatment: 20 μL intra-articular, both knees, twice a week for 4 weeks; for clinical score: dynamic, up to 28 days; for skin temperature of hind paws: infrared camera, 28th day after administration
Summary of the method: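 Male C57BL/6 AIA mice (CFA s.c. in the fore underarm; IFA into both hind pads a week later; treatment after one further week) were randomised to groups of n = 5. Dosing was 20 μL intra-articular into both knees twice weekly for 4 weeks. Arthritis was scored clinically, joint diameter was measured weekly by vernier caliper, and hind-paw skin temperature was recorded by infrared camera on day 28.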

RA-FLS [4] = experiment: Wound-healing; type: cell-based; settings: 100 μM, 48 h culture then scratch, n = 6
Summary of the method: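 RA-FLS were serum-starved 12 h, mixed with hydrogels (formed from 100 μM peptide) or MTX solution (100 μM), and cultured 48 h. Monolayers were then scratched. Migration rate was calculated from healed area after a further 12 and 24 h, n = 6.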

[5] = tested on: M1 macrophages (LPS-induced RAW264.7); experiment: RT-qPCR of M1 markers in LPS-induced RAW264.7; type: cell-based, Mice; settings: 100 μM, 24 h, compared to control group (LPS), n = 3
Summary of the method: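 RAW264.7 cells were polarised to M1 with 1% w/v LPS medium for 24 h, then treated with test compound or hydrogel (100 μM) for 24 h. Total RNA was extracted with TRIzol, and iNOS, IL-6 and TNF-α mRNA were quantified by RT-qPCR.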

RA-FLS [6] = experiment: Transwell invasion assay; type: cell-based; settings: transwell with Matrigel, 100 μM, 24 h, n = 6
Summary of the method: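 RA-FLS were serum-starved 12 h and mixed with hydrogels or MTX solution (100 μM). They were seeded in the upper transwell chamber in serum-free medium with 12.5% Matrigel, with 20% FBS medium below as chemoattractant. After 24 h, invaded cells were stained with 2% crystal violet and counted microscopically, n = 6.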

RAW264.7 cells = experiment: Immunofluorescence staining of iNOS and CD206 on RAW264.7; type: cell-based, Mice; settings: 100 μM, 24 h
Summary of the method: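 RAW264.7 cells were polarised with 1% w/v LPS-containing medium for 24 h, then exposed to test compound or hydrogel (100 μM) for another 24 h. Cells were immunostained for iNOS (M1) and CD206 (M2) and imaged by fluorescence.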

[7] = tested on: RA synovial fibroblast (RA-FLS); experiment: MTT cell viability, RA-FLS; type: cell-based; settings: 48 h
Summary of the method: (§1)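 Cells were seeded at 10^4 per well and exposed for 48 h to test compound or hydrogel at 200, 100, 50, 10, 5 or 0 μM. Viability was read by MTT absorbance at 490 nm.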

proteinase K = proteinase K (Parengyodontium album, UniProt P06873); experiment: Biostability of hydrogels exposed to proteinase K; type: in vitro ADME; settings: for change of HPLC peak after addition of proteinase K: 37 °C, HPLC spectra (Fig. 1e)
Summary of the method: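 Peptide (1 mg in 5 mL PBS) incubated at 37 °C with proteinase K (3.2 units/mL). Aliquots were taken at each time point and analysed by reverse-phase HPLC on a C18 column, eluting with MeOH and water (each with 0.05% TFA).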

L929 = experiment: Live/dead staining, L929; type: cell-based, mouse; settings: 100 μM, 48 h, Calcein AM/PI; MTX-loaded compared to MTX-GFFY and free MTX groups
Summary of the method: (§2)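 Cells were exposed to hydrogels or free MTX (100 μM) for 48 h, stained with Calcein AM (live) and propidium iodide (dead), and imaged by fluorescence microscopy.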

RA-FLS [8] = experiment: Live/dead staining, RA-FLS; type: cell-based; settings: 100 μM, 48 h, Calcein AM/PI
mouse fibroblast (L929) = experiment: MTT cell viability, L929; type: cell-based; settings: 5-200 μM, 48 h, n = 3
Summary of the method: as §1

[9] = tested on: human umbilical vein endothelial cell (HUVEC); experiment: MTT cell viability, HUVEC; type: cell-based; settings: 5-200 μM, 48 h, n = 3
Summary of the method: as §1

[10] = tested on: M1 macrophages (LPS-induced RAW264.7); experiment: Western blot of M1 markers in RAW264.7; type: cell-based, Mice; settings: 100 μM, 24 h, compared to control group (LPS), n = 3
Summary of the method: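 RAW264.7 cells were polarised with […] LPS for 24 h, then treated with test compound or hydrogel (100 μM) for 24 h. Lysate protein was quantified by Bradford assay, run on 10% SDS-PAGE and transferred to PVDF. Membranes were probed overnight at 4 °C for iNOS, IL-6 and TNF-α, then secondary antibody for 120 min at room temperature. Detection was by chemiluminescence, with tubulin reference and densitometry, n = 3.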

HUVEC = experiment: Live/dead staining, HUVEC; type: cell-based, human; settings: 100 μM, 48 h, Calcein AM/PI; MTX-loaded compared to MTX-GFFY and free MTX groups
Summary of the method: as §2

[11] = Gelation by heating-cooling and recovery after injection; type: physicochemical
Summary of the method: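 Gels were formed by dissolving peptide in PBS/Na2CO3 (pH 7.4), heating 30 s (flame or 100 °C water bath), then cooling at room temperature. Samples went onto the rheometer right after gelation: 40 mm parallel plates, 500 μm gap, frequency sweep 0.1–100 rad/s at 1% strain. Gel was measured before and after injection.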

AIA mice [12] = experiment: Serum inflammatory cytokines in AIA mice; type: in vivo, C57BL/6 mice; settings: compared to PBS group, without statistical difference, n = 3 (Figure S13)
[13] = hydrogel exposed to proteinase K at 37 °C, images (Figure S8)

Chain of proteinase K (P06873 106-384, species assumed): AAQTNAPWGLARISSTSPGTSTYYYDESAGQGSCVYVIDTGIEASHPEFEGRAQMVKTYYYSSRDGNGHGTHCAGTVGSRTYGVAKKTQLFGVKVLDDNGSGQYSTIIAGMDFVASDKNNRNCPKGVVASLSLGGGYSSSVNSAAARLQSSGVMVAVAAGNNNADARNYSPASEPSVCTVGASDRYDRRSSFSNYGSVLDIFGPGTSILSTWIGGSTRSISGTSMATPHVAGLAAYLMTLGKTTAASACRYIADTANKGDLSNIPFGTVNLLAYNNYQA

Which “synovial hyperplasia and joint structure (H&E staining)” value (AIA mice [1]) does the source give for `CN(Cc1cnc2nc(N)nc(N)c2n1)c1ccc(C(=O)N[C@@H](CCC(=O)O)C(=O)O)cc1` [MTX, methotrexate, reference compound] here?
The value was “synovial evasion was inhibited”.

And the “fluorescence signal of iNOS (M1 macrophages) in synovial tissues” value (AIA mice [2])?
Its value is “significantly decreased”.

And the “synovial pannus / neovascularization (CD31 expression)” value (AIA mice [2])?
Its value is “lowest among all treatment groups”.

And the “paw swelling after 4 weeks of treatment” value (AIA mice [3])?
The value was “paw swelling was alleviated”.

What about the clinical score (AIA mice [3]) of the same compound?
The clinical score was “gradually decreased”.

What about the “skin temperature of hind paws” value (AIA mice [3]) of the same compound?
Its value is “below 33 °C”.

And the “wound-healing rate at 12 h” value (RA-FLS [4]; 12 h)?
The value was 50%.

And the “wound-healing rate at 24 h” value (RA-FLS [4])?
The value was 100%.

And the “relative gene expression of M1 markers (IL-6, TNF-α, iNOS)” value [5]?
Its value is “not obvious”.

What about the “RA-FLS invasion into the lower chamber (cell numbers)” value (RA-FLS [6]) of the same compound?
The value was “inhibited approximately half”.

And the “expression of iNOS (M1 marker) in RAW264.7 cells” value (RAW264.7 cells)?
Its value is “significantly decreased”.

For `CN(Cc1cnc2nc(N)nc(N)c2n1)c1ccc(C(=O)N[C@@H](CCC(=O)NCC(=O)N[C@@H](Cc2ccccc2)C(=O)N[C@@H](Cc2ccccc2)C(=O)N[C@@H](Cc2ccc(O)cc2)C(=O)O)C(=O)O)cc1` [MTX-GFFY] ({DAMPA-γGlu}-GFFY-OH), which “synovial hyperplasia and joint structure (H&E staining)” value (AIA mice [1]) is on record?
Its value is “synovial evasion was inhibited”.

What about the “fluorescence signal of iNOS (M1 macrophages) in synovial tissues” value (AIA mice [2]) of the same compound?
The value was “significantly decreased”.

And the “effect on RA-FLS at 100 μM” value ([7]; 100 μM)?
The value was “mild effects”.

What about the “paw swelling after 4 weeks of treatment” value (AIA mice [3]) of the same compound?
Its value is “paw swelling was alleviated”.

And the “skin temperature of hind paws” value (AIA mice [3])?
Its value is “below 33 °C”.

What about the “wound-healing rate at 24 h” value (RA-FLS [4]) of the same compound?
The value was 50%.

What about the “RA-FLS invasion into the lower chamber (cell numbers)” value (RA-FLS [6]) of the same compound?
Its value is “obviously decreased”.

What about the “time after which hydrogel became flowable” value (proteinase K; [13]) of the same compound?
Its value is 1 days.

What about the “change of HPLC peak after addition of proteinase K” value (proteinase K) of the same compound?
Its value is “gradually decreased”.

What does the source list for `CN(Cc1cnc2nc(N)nc(N)c2n1)c1ccc(C(=O)N[C@@H](CCC(=O)NCC(=O)N[C@H](Cc2ccccc2)C(=O)N[C@H](Cc2ccccc2)C(=O)N[C@H](Cc2ccc(O)cc2)C(=O)O)C(=O)O)cc1` [MTX-G^DF^DF^DY] ({DAMPA-γGlu}-G[dF][dF][dY]-OH)?
IL-6 expression level in synovial tissue (immunohistochemistry) (AIA mice [1]): decreased to a similar level to normal group; synovial hyperplasia and joint structure (H&E staining) (AIA mice [1]): knee joint structure was well protected; live/dead staining, L929 (L929): less L929 and HUVEC cells were dead; live/dead staining, RA-FLS (RA-FLS [8]): significantly enhanced the ratio of dead cells/live cells; effect on cell proliferation / cytotoxicity, L929 (mouse fibroblast (L929)): reduced the cytotoxicity; fluorescence signal of iNOS (M1 macrophages) in synovial tissues (AIA mice [2]): lowest; synovial pannus / neovascularization (CD31 expression) (AIA mice [2]): lowest among all treatment groups; effect on cell proliferation / cytotoxicity, HUVEC [9]: reduced the cytotoxicity; expression of M1 macrophage related proteins (iNOS, IL-6, TNF-α) [10]: best inhibitory effect; live/dead staining, HUVEC (HUVEC): less L929 and HUVEC cells were dead; time until hydrogel became stable (dynamic gelation process) ([11]; 10.317 mM (1 wt%) peptide in PBS, heating-cooling process (Figure S3)): ≤ 2 min; time to return to gel after injection ([11]; rheology before and after injection (Fig. 1d)): 5 min; effect on RA-FLS proliferation at 50 μM ([7]; 50 μM): significantly inhibited RA-FLS proliferation; paw swelling after 4 weeks of treatment (AIA mice [3]): effectively relieved paw swelling; clinical score (AIA mice [3]): lowest among all groups; wound-healing rate at 24 h (RA-FLS [4]): 40%; relative gene expression of M1 markers (IL-6, TNF-α, iNOS) [5]: all marker genes of M1 macrophages were significantly down-regulated; RA-FLS invasion into the lower chamber (cell numbers) (RA-FLS [6]): obviously decreased; expression of iNOS (M1 marker) in RAW264.7 cells (RAW264.7 cells): strongest inhibitory effect; time hydrogel was stable in vitro (proteinase K; [13]): approximately 5 days; change of HPLC peak after addition of proteinase K (proteinase K): had no obvious change; level of serum IL-6 (AIA mice [12]): slightly lower; level of serum TNF-α (AIA mice [12]): slightly lower
